Reference: paper PMC7345411 (ACS Omega, 2020)
“And” between values parts separate entries of the source, which are not always exact repeats. Equal entries are not always repeated.

Legend:
[1] = Solubility in water by UV-visible spectrophotometry; type: physicochemical
[2] = system: HCT116; test: MTT cell proliferation inhibition assay; type: cell-based; conditions: Homo sapiens, HCT-116, 72 h
[3] = system: HeLa; test: MTT cell proliferation inhibition assay; type: cell-based; conditions: Homo sapiens, 72 h
[4] = system: Hep G2; test: MTT cell proliferation inhibition assay; type: cell-based; conditions: Homo sapiens, HepG2, 72 h
[5] = system: JEG3; test: MTT cell proliferation inhibition assay; type: cell-based; conditions: Homo sapiens, JEG-3, 72 h
[6] = system: SMMC7721; test: MTT cell proliferation inhibition assay; type: cell-based; conditions: Homo sapiens, SMMC-7721, 72 h
[7] = system: HCT116 tumor; test: HCT116 xenograft tumor model in BALB/c nude mice; type: in vivo; conditions: dose 0.036 mmol/kg/d, daily injection for 21 days
Method in brief: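 Nude mice given 5 × 10^5 viable HCT116 cells subcutaneously in the right flank. Daily injections into the left hypogastrium for 21 days. Test compound at 0.006, 0.012 or 0.018 mmol/kg/d. Comparators: 5-FU 0.036 mmol/kg/d and an uncrystallised 3:1 mix (5-FU 0.036 + NCM 0.012 mmol/kg/d), plus blank control. Mice euthanised; tumours weighed and examined by H&E (×100). TGI = (mean control weight − mean treated weight)/mean control weight.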

[8] = Pharmacokinetics after oral administration in rats; type: in vivo, Sprague-Dawley rats; conditions: 0.06 mmol/kg
[9] = Acute toxicity study; type: in vivo; conditions: for Nd (number of dead animals) / R (%) = Nd/Ni: Ni 10; for LD50: in vivo, acute toxicity
[10] = Sprague-Dawley, rat, plasma, po
[11] = dose 122.2/0.86 (mg/kg)/(mmol/kg)
[12] = dose 133.4/1.03 (mg/kg)/(mmol/kg)
[13] = dose 158.5/1.22 (mg/kg)/(mmol/kg)

O=c1[nH]cc(F)c(=O)[nH]1 [5-FU, 5-Fluorouracil]
solubility at 24 h [1]: 10500 µg/mL and 80000 µM | IC50 [2]: 0.0325 µM | IC50 [3]: 7.96 µM | IC50 [4]: 3.86 µM | IC50 [5]: 2.18 µM | IC50 [6]: 18.9 µM | TGI (tumor growth inhibition) [7]: 21.8% | W̅ average tumor growth weight [7]: 0.65 ± 0.10 g | AUC(0-inf) [8, 10]: 5.07 ± 0.104 µM·h | AUC(0-t) [8, 10]: 4.93 ± 0.076 µM·h | CL/F [8, 10]: 197 mL/min/kg | Cmax [8, 10]: 7.99 ± 0.375 µM | Tmax [8, 10]: 20 min | half-life [8, 10]: 18.1 ± 3.72 min | V1/F ([8]; oral, SD rats, n = 8): 2.783 ± 0.915 L/kg | t1/2α ([8]; oral, SD rats, n = 8): 3.84 ± 0.78 min | probit (P + 5) [9, 11]: 3.720 | Nd (number of dead animals) [9, 11]: 1 | R (%) = Nd/Ni [9, 11]: 10% | probit (P + 5) [9, 12]: 5.520 | Nd (number of dead animals) [9, 12]: 7 | R (%) = Nd/Ni [9, 12]: 70% | probit (P + 5) [9, 13]: 6.28 | Nd (number of dead animals) [9, 13]: 9 | R (%) = Nd/Ni [9, 13]: 90% | LD50 ([9]; LD50 95% confidence interval): 380 to 2630 µmol/kg | LD50 ([9]; LD50 (median lethal dose)): 1000 µmol/kg
